Data: ChEMBL document CHEMBL4627411, “Novel Piperidinyl-Azetidines as Potent and Selective CCR4 Antagonists Elicit Antitumor Response as a Single Agent and in Combination with Checkpoint Inhibitors” (J Med Chem, 2020)
Activity calls are given as the source filed them. The rule behind the calls is not given here.

What was measured:
[1] = Metabolic stability in rat hepatocytes assessed as parent compound remaining at 1 uM after 60 mins by LC-MS/MS analysis; assay type: ADME, cell-based, Hepatocyte; conditions: read-out: Stability
Summary of the method: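 Hepatocytes (human or rat). Compound incubated for 60 min; value is % parent remaining.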

Cytochrome P450 1A2 = Cytochrome P450 1A2 (Homo sapiens, UniProt P05177); assay: Inhibition of CYP1A2 in human liver microsomes using phenacetin as substrate incubated for 20 mins in presence of NADPH by LC-MS/MS analysis; assay type: ADME
Cytochrome P450 2C9 = Cytochrome P450 2C9 (Homo sapiens, UniProt P11712); assay: Inhibition of CYP2C9 in human liver microsomes using diclofenac sodium salt as substrate incubated for 20 mins in presence of NADPH by LC-MS/MS analysis; assay type: ADME
Cytochrome P450 2C19 = Cytochrome P450 2C19 (Homo sapiens, UniProt P33261); assay: Inhibition of CYP2C19 in human liver microsomes using S-mephenytoin as substrate incubated for 20 mins in presence of NADPH by LC-MS/MS analysis; assay type: ADME
[2] = Clearance in mouse at 0.5 mg/kg, iv; assay type: ADME, organism-based; conditions: in vivo
[3] = Volume of distribution at steady state in mouse at 0.5 mg/kg, iv; assay type: ADME, organism-based; conditions: in vivo, read-out: Vdss
[4] = Half life in mouse at 0.5 mg/kg, iv; assay type: ADME, organism-based; conditions: in vivo
[5] = AUC (0 to last) in mouse at 2 mg/kg, po; assay type: ADME, organism-based; parameters: dose 2 mg/kg, time 0 - last, route oral; conditions: in vivo
[6] = Oral bioavailability in mouse at 2 mg/kg; assay type: ADME, organism-based; conditions: in vivo
[7] = Clearance in dog at 0.5 mg/kg, iv; assay type: ADME, organism-based, Canis lupus familiaris; conditions: in vivo
[8] = Half life in dog at 0.5 mg/kg, iv; assay type: ADME, organism-based, Canis lupus familiaris; conditions: in vivo
[9] = Oral bioavailability in dog at 2 mg/kg; assay type: ADME, organism-based, Canis lupus familiaris; conditions: in vivo
[10] = Clearance in cynomolgus monkey at 0.5 mg/kg, iv; assay type: ADME, organism-based, Macaca fascicularis; conditions: in vivo
[11] = Terminal half life in cynomolgus monkey at 0.5 mg/kg, iv; assay type: ADME, organism-based, Macaca fascicularis; conditions: in vivo, read-out: beta t1/2 (converted)
[12] = Oral bioavailability in cynomolgus monkey at 2 mg/kg; assay type: ADME, organism-based, Macaca fascicularis; conditions: in vivo
[13] = target: C-C chemokine receptor type 1 (Homo sapiens) (UniProt P32246); assay: Antagonist activity at human Gi/G0-coupled CCR1 receptor assessed as inhibition of CCL3-induced beta arrestin2 recruitment at 500 nM preincubated for 30 mins followed by CCL3 stimulation and measured after 90 to 180 mins by pathhunter assay
[14] = target: C-C chemokine receptor type 4 (Homo sapiens) (UniProt P51679); assay: Antagonist activity at human Gi/G0-coupled CCR4 receptor expressed in CHO-K1 cells assessed as inhibition of CCL22-induced beta arrestin2 recruitment at 500 nM preincubated for 30 mins followed by CCL22 stimulation and measured after 90 to 180 mins by pathhunter assay; assay type: cell-based
[15] = target: C-C chemokine receptor type 5 (Homo sapiens) (UniProt P51681); assay: Antagonist activity at human Gi/G0-coupled CCR5 receptor expressed in CHOK1 cells assessed as inhibition of CCL3-induced beta arrestin2 recruitment at 500 nM preincubated for 30 mins followed by CCL3 stimulation and measured after 90 to 180 mins by pathhunter assay; assay type: cell-based; conditions: CHO-K1
[16] = target: C-C chemokine receptor type 6 (Homo sapiens) (UniProt P51684); assay: Antagonist activity at human Gi/G0-coupled CCR6 receptor expressed in CHOK1 cells assessed as inhibition of CCL20-induced beta arrestin2 recruitment at 500 nM preincubated for 30 mins followed by CCL20 stimulation and measured after 90 to 180 mins by pathhunter assay; assay type: cell-based; conditions: CHO-K1
[17] = target: C-C chemokine receptor type 7 (Homo sapiens) (UniProt P32248); assay: Antagonist activity at human Gi/G0-coupled CCR7 receptor assessed as inhibition of CCL19-induced beta arrestin2 recruitment at 500 nM preincubated for 30 mins followed by CCL19 stimulation and measured after 90 to 180 mins by pathhunter assay
[18] = target: C-C chemokine receptor type 8 (Homo sapiens) (UniProt P51685); assay: Antagonist activity at human CCR8 receptor assessed as inhibition of CCL1-induced beta arrestin2 recruitment at 500 nM preincubated for 30 mins followed by CCL1 stimulation and measured after 90 to 180 mins by pathhunter assay
[19] = target: Chemerin-like receptor 1 (Homo sapiens) (UniProt Q99788); assay: Antagonist activity at human CMKLR1 expressed in CHOK1 cells assessed as inhibition of chemerin-induced beta arrestin2 recruitment at 500 nM preincubated for 30 mins followed by chemerin stimulation and measured after 90 to 180 mins by pathhunter assay; assay type: cell-based; conditions: CHO-K1
[20] = target: C-X-C chemokine receptor type 1 (Homo sapiens) (UniProt P25024); assay: Antagonist activity at human Gi/G0-coupled CXCR1 expressed in CHOK1 cells assessed as inhibition of CXCL8-induced beta arrestin2 recruitment at 500 nM preincubated for 30 mins followed by CXCL8 stimulation and measured after 90 to 180 mins by pathhunter assay; assay type: cell-based; conditions: CHO-K1
[21] = target: C-X-C chemokine receptor type 3 (Homo sapiens) (UniProt P49682); assay: Antagonist activity at human Gi/G0-coupled CXCR3 assessed as inhibition of CXCL11-induced beta arrestin2 recruitment at 500 nM preincubated for 30 mins followed by CXCL11 stimulation and measured after 90 to 180 mins by pathhunter assay
[22] = target: C-X-C chemokine receptor type 5 (Homo sapiens) (UniProt P32302); assay: Antagonist activity at human Gi/G0-coupled CXCR5 assessed as inhibition of CXCL13-induced beta arrestin2 recruitment at 500 nM preincubated for 30 mins followed by CXCL13 stimulation and measured after 90 to 180 mins by pathhunter assay
[23] = target: Atypical chemokine receptor 3 (Homo sapiens) (UniProt P25106); assay: Antagonist activity at human CXCR7 assessed as inhibition of CXCL12-induced beta arrestin2 recruitment at 500 nM preincubated for 30 mins followed by CXCL12 stimulation and measured after 90 to 180 mins by pathhunter assay
CT26 [24] = assay: Antitumor activity against mouse CT26 cells allografted in Balb/c mouse assessed as reduction in tumor volume at 50 mg/kg, po qd for 28 days starting from 3 days post inoculation measured twice weekly; assay type: functional, organism-based
CT26 [25] = assay: Antitumor activity against mouse CT26 cells allografted in Balb/c mouse assessed as reduction in tumour volume at 50 mg/kg, po qd for 28 days starting from 3 days post inoculation measured twice weekly in presence of checkpoint inhibitor anti-PD-L1; assay type: functional, organism-based
Panc02 [26] = assay: Antitumor activity against mouse Panc02 cells allografted in C57BL/6 mouse assessed as reduction in tumor growth at 50 mg/kg, po qd for 38 days in presence of anti-CTLA-4; assay type: functional, organism-based
Summary of the method: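 Pan02-OVA syngeneic tumor model. Compound given 50 mg/kg PO QD on a therapeutic schedule, alone or combined with anti-CTLA-4 antibody; tumor growth tracked. Groups compared by two-tailed t-test.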

Panc02 [27] = assay: Antitumor activity against mouse Panc02 cells implanted in po dosed C57BL/6 mouse assessed as inhibition of GFP-positive Treg cell migration in to tumor micro environment administered 30 mins prior to Treg cell population addition followed by daily compound dosing for 5 days and measured on day 6 by flow cytometry analysis; assay type: functional, organism-based
Summary of the method: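 Pan02 pancreatic ductal adenocarcinoma mice. Oral compound at several doses; adoptively transferred GFP+ iTreg counted in the tumor, with spleen, skin and lung also examined.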

Cytochrome P450 = assay: Induction of CYP450 (unknown origin); assay type: ADME, protein assay; conditions: human

Chain of C-C chemokine receptor type 5 (Homo sapiens) (P51681 whole entry, looked up): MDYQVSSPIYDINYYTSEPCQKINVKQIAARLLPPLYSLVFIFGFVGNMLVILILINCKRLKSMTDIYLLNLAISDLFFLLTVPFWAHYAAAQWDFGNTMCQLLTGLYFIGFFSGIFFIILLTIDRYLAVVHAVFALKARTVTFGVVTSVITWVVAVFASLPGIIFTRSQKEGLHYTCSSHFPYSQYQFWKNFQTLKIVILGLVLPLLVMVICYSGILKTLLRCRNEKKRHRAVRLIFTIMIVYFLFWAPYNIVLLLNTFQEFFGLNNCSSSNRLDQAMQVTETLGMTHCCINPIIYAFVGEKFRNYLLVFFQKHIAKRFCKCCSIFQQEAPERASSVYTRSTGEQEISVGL
Chain of C-X-C chemokine receptor type 3 (Homo sapiens) (P49682 whole entry): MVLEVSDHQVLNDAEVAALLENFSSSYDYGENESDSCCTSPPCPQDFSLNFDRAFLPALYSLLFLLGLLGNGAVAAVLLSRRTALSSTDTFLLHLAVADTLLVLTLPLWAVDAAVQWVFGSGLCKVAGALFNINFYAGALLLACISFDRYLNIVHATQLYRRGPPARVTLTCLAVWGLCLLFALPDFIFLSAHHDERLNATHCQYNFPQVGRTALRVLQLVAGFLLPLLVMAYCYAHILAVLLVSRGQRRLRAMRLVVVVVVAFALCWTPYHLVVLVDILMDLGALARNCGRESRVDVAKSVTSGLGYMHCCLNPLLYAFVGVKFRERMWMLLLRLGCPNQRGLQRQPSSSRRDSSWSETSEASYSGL
Chain of C-X-C chemokine receptor type 1 (Homo sapiens) (P25024 whole entry): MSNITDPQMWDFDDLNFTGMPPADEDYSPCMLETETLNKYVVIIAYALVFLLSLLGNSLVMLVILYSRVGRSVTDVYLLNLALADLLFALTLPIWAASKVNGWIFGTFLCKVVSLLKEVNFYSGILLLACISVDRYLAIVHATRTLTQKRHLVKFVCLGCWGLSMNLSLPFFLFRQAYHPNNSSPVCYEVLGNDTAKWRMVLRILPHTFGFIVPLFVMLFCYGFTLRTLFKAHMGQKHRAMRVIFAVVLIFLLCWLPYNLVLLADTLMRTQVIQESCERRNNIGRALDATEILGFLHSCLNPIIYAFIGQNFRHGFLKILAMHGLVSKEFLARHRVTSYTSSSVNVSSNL
Chain of C-C chemokine receptor type 7 (Homo sapiens) (P32248 whole entry): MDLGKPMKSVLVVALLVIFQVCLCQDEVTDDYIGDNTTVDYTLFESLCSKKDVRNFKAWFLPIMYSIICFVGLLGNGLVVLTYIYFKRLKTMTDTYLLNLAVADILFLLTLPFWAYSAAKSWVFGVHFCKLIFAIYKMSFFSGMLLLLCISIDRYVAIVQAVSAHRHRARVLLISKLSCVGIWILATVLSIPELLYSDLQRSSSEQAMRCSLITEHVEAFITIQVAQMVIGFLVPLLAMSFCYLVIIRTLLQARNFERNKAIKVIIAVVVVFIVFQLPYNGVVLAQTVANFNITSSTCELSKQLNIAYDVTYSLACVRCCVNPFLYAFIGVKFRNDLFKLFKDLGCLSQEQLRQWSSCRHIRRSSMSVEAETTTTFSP
Chain of Atypical chemokine receptor 3 (Homo sapiens) (P25106 whole entry): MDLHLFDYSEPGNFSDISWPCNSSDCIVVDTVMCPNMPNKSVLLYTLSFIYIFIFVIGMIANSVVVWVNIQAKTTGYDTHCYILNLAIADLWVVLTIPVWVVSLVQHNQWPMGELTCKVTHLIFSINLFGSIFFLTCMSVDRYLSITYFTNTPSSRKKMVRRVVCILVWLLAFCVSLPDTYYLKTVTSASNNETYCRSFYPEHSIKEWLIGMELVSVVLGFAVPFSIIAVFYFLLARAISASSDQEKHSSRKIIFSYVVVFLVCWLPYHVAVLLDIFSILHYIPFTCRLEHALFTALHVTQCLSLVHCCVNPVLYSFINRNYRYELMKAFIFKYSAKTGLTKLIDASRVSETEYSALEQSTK
Chain of Cytochrome P450 2C9 (P11712 whole entry): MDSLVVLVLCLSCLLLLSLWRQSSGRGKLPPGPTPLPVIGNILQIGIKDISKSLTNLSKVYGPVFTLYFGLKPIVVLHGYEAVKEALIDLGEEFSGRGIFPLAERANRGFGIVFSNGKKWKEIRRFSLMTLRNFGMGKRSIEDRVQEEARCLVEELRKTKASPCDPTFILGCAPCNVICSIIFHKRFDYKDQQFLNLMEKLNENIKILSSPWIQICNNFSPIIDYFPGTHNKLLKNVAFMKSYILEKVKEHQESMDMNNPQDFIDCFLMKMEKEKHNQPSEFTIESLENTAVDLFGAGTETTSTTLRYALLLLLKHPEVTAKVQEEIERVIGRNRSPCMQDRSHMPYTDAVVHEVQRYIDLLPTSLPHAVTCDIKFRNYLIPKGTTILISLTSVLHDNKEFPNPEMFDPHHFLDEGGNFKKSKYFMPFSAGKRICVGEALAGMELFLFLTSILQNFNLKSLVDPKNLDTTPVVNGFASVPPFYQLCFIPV
Chain of Chemerin-like receptor 1 (Homo sapiens) (Q99788 whole entry): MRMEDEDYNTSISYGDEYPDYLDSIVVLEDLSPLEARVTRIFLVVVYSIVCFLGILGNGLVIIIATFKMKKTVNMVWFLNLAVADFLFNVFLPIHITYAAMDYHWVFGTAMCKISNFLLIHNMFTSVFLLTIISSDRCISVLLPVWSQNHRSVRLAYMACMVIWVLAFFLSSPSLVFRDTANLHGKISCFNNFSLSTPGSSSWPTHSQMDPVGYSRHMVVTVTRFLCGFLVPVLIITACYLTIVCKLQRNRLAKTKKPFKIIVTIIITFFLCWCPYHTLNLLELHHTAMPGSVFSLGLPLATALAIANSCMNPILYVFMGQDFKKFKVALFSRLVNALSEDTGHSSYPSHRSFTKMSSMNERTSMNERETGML
Chain of C-C chemokine receptor type 4 (Homo sapiens) (P51679 whole entry): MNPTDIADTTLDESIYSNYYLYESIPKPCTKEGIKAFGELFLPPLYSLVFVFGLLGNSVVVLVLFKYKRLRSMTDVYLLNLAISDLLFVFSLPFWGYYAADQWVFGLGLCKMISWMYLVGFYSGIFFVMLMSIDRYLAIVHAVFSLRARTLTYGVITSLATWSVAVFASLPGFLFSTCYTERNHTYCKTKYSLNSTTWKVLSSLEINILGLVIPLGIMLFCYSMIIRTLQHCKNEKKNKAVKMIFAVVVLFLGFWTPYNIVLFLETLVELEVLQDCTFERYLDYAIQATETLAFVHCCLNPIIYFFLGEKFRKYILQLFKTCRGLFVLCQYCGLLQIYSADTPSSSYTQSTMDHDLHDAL
Chain of C-C chemokine receptor type 1 (Homo sapiens) (P32246 whole entry): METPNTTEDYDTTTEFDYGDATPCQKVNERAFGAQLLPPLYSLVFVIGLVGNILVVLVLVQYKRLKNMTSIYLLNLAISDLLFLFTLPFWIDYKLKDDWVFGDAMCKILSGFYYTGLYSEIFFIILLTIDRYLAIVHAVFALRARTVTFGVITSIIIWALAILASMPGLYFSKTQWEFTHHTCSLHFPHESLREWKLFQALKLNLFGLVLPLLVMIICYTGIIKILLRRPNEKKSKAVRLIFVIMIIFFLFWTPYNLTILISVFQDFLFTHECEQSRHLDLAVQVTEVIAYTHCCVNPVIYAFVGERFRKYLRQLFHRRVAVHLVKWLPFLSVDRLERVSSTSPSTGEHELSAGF
Chain of Cytochrome P450 2C19 (P33261 whole entry): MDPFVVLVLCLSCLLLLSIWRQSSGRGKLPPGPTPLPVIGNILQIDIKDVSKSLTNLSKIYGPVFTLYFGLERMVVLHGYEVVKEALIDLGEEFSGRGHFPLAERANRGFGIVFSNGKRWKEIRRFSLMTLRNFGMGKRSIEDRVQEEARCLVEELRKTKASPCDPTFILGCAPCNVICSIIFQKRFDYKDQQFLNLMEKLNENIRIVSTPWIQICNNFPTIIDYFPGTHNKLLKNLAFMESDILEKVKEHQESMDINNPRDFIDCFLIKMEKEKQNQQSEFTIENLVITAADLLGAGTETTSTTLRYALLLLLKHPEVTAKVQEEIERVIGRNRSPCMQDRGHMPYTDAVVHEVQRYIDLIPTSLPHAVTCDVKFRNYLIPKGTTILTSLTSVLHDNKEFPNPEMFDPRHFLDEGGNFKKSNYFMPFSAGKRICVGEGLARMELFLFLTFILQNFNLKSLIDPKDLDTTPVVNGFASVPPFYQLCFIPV
Chain of Cytochrome P450 1A2 (P05177 whole entry): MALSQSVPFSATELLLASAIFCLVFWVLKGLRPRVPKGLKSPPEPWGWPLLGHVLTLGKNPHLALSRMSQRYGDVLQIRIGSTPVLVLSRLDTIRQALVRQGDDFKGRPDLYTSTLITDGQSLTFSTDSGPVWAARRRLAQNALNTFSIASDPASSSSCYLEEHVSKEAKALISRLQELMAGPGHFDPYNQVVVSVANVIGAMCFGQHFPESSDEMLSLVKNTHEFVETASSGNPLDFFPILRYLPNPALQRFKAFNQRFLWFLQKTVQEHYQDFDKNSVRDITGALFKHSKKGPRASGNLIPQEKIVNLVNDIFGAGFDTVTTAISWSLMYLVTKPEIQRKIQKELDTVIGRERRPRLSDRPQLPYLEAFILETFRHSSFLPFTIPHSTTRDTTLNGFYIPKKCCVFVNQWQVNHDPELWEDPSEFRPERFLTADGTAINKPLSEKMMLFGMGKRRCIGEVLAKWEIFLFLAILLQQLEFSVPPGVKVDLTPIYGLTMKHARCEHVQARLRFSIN
Chain of C-C chemokine receptor type 8 (Homo sapiens) (P51685 whole entry): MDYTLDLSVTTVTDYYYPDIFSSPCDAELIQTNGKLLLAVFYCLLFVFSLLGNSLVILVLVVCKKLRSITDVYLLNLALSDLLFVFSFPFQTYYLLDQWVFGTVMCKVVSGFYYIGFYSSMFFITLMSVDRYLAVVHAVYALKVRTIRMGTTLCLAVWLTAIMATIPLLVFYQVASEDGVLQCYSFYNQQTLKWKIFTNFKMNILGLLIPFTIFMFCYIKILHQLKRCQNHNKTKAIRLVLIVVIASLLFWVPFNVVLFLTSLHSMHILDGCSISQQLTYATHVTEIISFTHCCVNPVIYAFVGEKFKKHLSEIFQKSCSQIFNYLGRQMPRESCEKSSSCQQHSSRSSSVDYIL

With `C[C@H](c1ccc(Cl)cc1Cl)n1nc(C#N)c2ncc(N3CC([C@H]4CCCN(CCO)C4)C3)nc21` the remaining at 1 h, 1 µM [1] was 73%, the IC50 (Cytochrome P450 1A2) was > 40 µM and the IC50 (Cytochrome P450 2C9) was > 40 µM. For the same compound, the IC50 (Cytochrome P450 2C19) was > 40 µM, the clearance [2] was 10.2 mL/min/kg and the Vd [3] was 5.2 L/kg. For the same compound, the half-life [4] was 6.9 h, the AUC(0-t) [5] was 751 ng·h/mL and the bioavailability [6] was 29%. The clearance [7] was 7.3 mL/min/kg, the half-life [8] was 12.7 h and the bioavailability [9] was 44%. For the same compound, the clearance [10] was 3.7 mL/min/kg, the half-life [11] was 10.7 h and the bioavailability [12] was 41%. For the same compound, the Activity [13] was “inactive”, the Activity [14] was “Active” and the Activity [15] was “inactive”. The Activity [16] was “inactive”, the Activity [17] was “inactive” and the Activity [18] was “inactive”. The Activity [19] was “inactive”, the Activity [20] was “inactive” and the Activity [21] was “inactive”. The Activity [22] was “inactive”, the Activity [23] was “inactive” and the Activity (CT26 [24]) was “Active”. The Activity (CT26 [25]) was “Active”, the Activity (Panc02 [26]) was “Active” and the Activity (Panc02 [27]) was “Dose-dependent effect”. For the same compound, the Activity (Cytochrome P450) was “Not Active”.
